The source made the active and inactive calls. No cut-off for these calls is given here.
Key:
Klebsiella pneumoniae [1] = assay: Synergistic antibacterial activity against […] Klebsiella pneumoniae NCTC 13368 assessed as novobiocin MIC at <=0.25 times MIC incubated for overnight by microbroth dilution checkerboard assay; type: functional
Summary of the method: (§1)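 Checkerboard run under the MIC conditions (TSB, overnight, 37 °C). Antibiotic and lipoguanidine 2-fold series were combined on one plate before bacteria were added. Growth/no-growth was scored as for the MIC (<0.1 OD600). Single-agent MICs were measured on the same plates. Three independent repeats were done.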

Klebsiella pneumoniae [2] = assay: Synergistic antibacterial activity against […] Klebsiella pneumoniae M6 assessed as novobiocin MIC at <=0.25 times MIC incubated for overnight by microbroth dilution checkerboard assay; type: functional; summary of the method: as §1
Acinetobacter baumannii [3] = assay: Synergistic antibacterial activity against Acinetobacter baumannii AYE assessed as novobiocin MIC at <=0.25 times MIC incubated for overnight by microbroth dilution checkerboard assay; type: functional
Summary of the method: (§2)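 Checkerboard microdilution under MIC conditions (TSB, overnight, 37 °C). Two-fold series of each agent were combined on one plate before bacteria were added, and single-agent MICs were measured on the same plate. FIC = sum of combination MIC/alone MIC for each agent, taken from the most synergistic well. Three independent repeats, mean ± SD. ≤0.5 was taken as strong synergy and 0.5–<1 as weak.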

Acinetobacter baumannii [4] = assay: Synergistic antibacterial activity against Acinetobacter baumannii ATCC 17978 assessed as novobiocin MIC at <=0.25 times MIC incubated for overnight by microbroth dilution checkerboard assay; type: functional; summary of the method: as §2
Pseudomonas aeruginosa [5] = assay: Synergistic antibacterial activity against Pseudomonas aeruginosa PAO1 assessed as novobiocin MIC at <=0.25 times MIC incubated for overnight by microbroth dilution checkerboard assay; type: functional
Summary of the method: (§3)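 Checkerboard microdilution in Tryptic Soy Broth, run like the MIC assay. Overnight TSB cultures were back-diluted to OD 0.01 and added 1:1 to the combined two-fold series of both agents, then incubated overnight at 37 °C. Growth/no-growth was called at <0.1 OD600. MICs alone were read on the same plates. FIC index came from the most synergistic well; three independent repeats, mean ± SD.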

Pseudomonas aeruginosa [6] = assay: Synergistic antibacterial activity against Pseudomonas aeruginosa NCTC 13437 assessed as novobiocin MIC at <=0.25 times MIC incubated for overnight by microbroth dilution checkerboard assay; type: functional; summary of the method: as §3
Escherichia coli [7] = assay: Synergistic antibacterial activity against Escherichia coli NCTC 12923 assessed as novobiocin MIC at <=0.25 times MIC incubated for overnight by microbroth dilution checkerboard assay; type: functional; summary of the method: as §2
[8] = Hemolytic activity in human Red blood cells at 512 microg/ml measured after 1 hrs by absorbance based assay relative to control; type: toxicity, cell-based, Erythrocyte; details: red blood cells (erythrocytes), at 512 µg/mL, read-out: Activity
Summary of the method: (§4)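 Titrations in PBS were incubated with freshly collected human red blood cells for 1 h at 37 °C. Controls were 0.1% Triton-X-100 (full lysis) and PBS alone (no lysis). After centrifugation, supernatant OD550 was read. % haemolysis = (AP−AB)/(AC−AB)×100. Data are means and standard error of three biological replicates.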

Klebsiella pneumoniae [9] = assay: Synergistic antibacterial activity against Klebsiella pneumoniae NCTC 13368 assessed as bacterial growth inhibition incubated for overnight in presence of PBMN by microbroth dilution method relative to control; type: functional
Summary of the method: (§5)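 Adapted broth microdilution in TSB. The test compound was in a 2-fold dilution series, with PMBN added at a fixed 30 µg/mL. Bacteria at OD 0.02 were added, and plates were incubated overnight at 37 °C. Growth/no growth was read as for the MIC (<0.1 OD600).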

Klebsiella pneumoniae [10] = assay: Synergistic antibacterial activity against Klebsiella pneumoniae M6 assessed as bacterial growth inhibition incubated for overnight in presence of PBMN by microbroth dilution method relative to control; type: functional; summary of the method: as §5
Acinetobacter baumannii [11] = assay: Synergistic antibacterial activity against Acinetobacter baumannii ATCC 17978 assessed as bacterial growth inhibition incubated for overnight in presence of PBMN by microbroth dilution method relative to control; type: functional; summary of the method: as §5
Pseudomonas aeruginosa [12] = assay: Synergistic antibacterial activity against Pseudomonas aeruginosa PAO1 assessed as bacterial growth inhibition incubated for overnight in presence of […] by microbroth dilution method relative to control; type: functional
Summary of the method: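 Fixed-concentration combination MIC in TSB. The first agent was set in a two-fold dilution series (100 µL/well), then 50 µL/well of the second agent at a fixed concentration was added; PMBN was fixed at 30 µg/mL. Bacteria at OD 0.02 (50 µL) went into 150 µL of compounds, overnight at 37 °C. MIC was the lowest concentration without visible growth (<0.1 OD600).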

Pseudomonas aeruginosa [13] = assay: Synergistic antibacterial activity against Pseudomonas aeruginosa NCTC 13437 assessed as bacterial growth inhibition incubated for overnight in presence of PBMN by microbroth dilution method relative to control; type: functional; summary of the method: as §5
Escherichia coli [14] = assay: Synergistic antibacterial activity against Escherichia coli NCTC 12923 assessed as bacterial growth inhibition incubated for overnight in presence of PBMN by microbroth dilution method relative to control; type: functional; summary of the method: as §5
Pseudomonas aeruginosa [15] = assay: Synergistic antibacterial activity against Pseudomonas aeruginosa NCTC 13437 assessed as reduction in rifampicin MIC at 8 to 32 microg/ml incubated for overnight by microbroth dilution checkerboard assay; type: functional, organism-based; details: dose 8-32 µg/ml
Summary of the method: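 Broth microdilution in Tryptic Soy Broth, with rifampicin in a 2-fold dilution series combined with the second agent. Bacteria were grown overnight in TSB, back-diluted, then incubated with the compounds overnight at 37 °C. MIC was taken as the lowest concentration with no visible growth (<0.1 OD600).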

Escherichia coli [16] = assay: Synergistic antibacterial activity against Escherichia coli NCTC 12923 assessed as reduction in rifampicin MIC at 32 microg/ml incubated for overnight by microbroth dilution checkerboard assay; type: functional, organism-based; details: dose 32.0 µg/ml; summary of the method: as §2
Klebsiella pneumoniae [17] = assay: Synergistic antibacterial activity against Klebsiella pneumoniae NCTC 13368 assessed as fold change in novobiocin MIC at <=0.25 times MIC incubated for overnight by microbroth dilution checkerboard assay relative to novobiocin alone; type: functional; summary of the method: as §2
Klebsiella pneumoniae [18] = assay: Synergistic antibacterial activity against Klebsiella pneumoniae M6 assessed as fold change in novobiocin MIC at <=0.25 times MIC incubated for overnight by microbroth dilution checkerboard assay relative to novobiocin alone; type: functional; summary of the method: as §2
Acinetobacter baumannii [19] = assay: Synergistic antibacterial activity against Acinetobacter baumannii AYE assessed as fold change in novobiocin MIC at <=0.25 times MIC incubated for overnight by microbroth dilution checkerboard assay relative to novobiocin alone; type: functional; summary of the method: as §2
Acinetobacter baumannii [20] = assay: Synergistic antibacterial activity against Acinetobacter baumannii ATCC 17978 assessed as fold change in novobiocin MIC at <=0.25 times MIC incubated for overnight by microbroth dilution checkerboard assay relative to novobiocin alone; type: functional; summary of the method: as §2
Pseudomonas aeruginosa [21] = assay: Synergistic antibacterial activity against Pseudomonas aeruginosa PAO1 assessed as fold change in novobiocin MIC at <=0.25 times MIC incubated for overnight by microbroth dilution checkerboard assay relative to novobiocin alone; type: functional; summary of the method: as §3
Pseudomonas aeruginosa [22] = assay: Synergistic antibacterial activity against Pseudomonas aeruginosa NCTC 13437 assessed as fold change in novobiocin MIC at <=0.25 times MIC incubated for overnight by microbroth dilution checkerboard assay relative to novobiocin alone; type: functional; summary of the method: as §2
Escherichia coli [23] = assay: Synergistic antibacterial activity against Escherichia coli NCTC 12923 assessed as fold change in novobiocin MIC at <=0.25 times MIC incubated for overnight by microbroth dilution checkerboard assay relative to novobiocin alone; type: functional; summary of the method: as §2
Erythrocyte = assay: Hemolytic activity in human Red blood cells at 512 microg/ml measured after 1 hrs by absorbance based assay; type: toxicity, cell-based; details: dose 512 µg/ml; summary of the method: as §4

| Compound | MIC (Klebsiella pneumoniae [1]) [µg/mL] | MIC (Klebsiella pneumoniae [2]) [µg/mL] | MIC (Acinetobacter baumannii [3]) [µg/mL] | MIC (Acinetobacter baumannii [4]) [µg/mL] | MIC (Pseudomonas aeruginosa [5]) [µg/mL] | MIC (Pseudomonas aeruginosa [6]) [µg/mL] | MIC (Escherichia coli [7]) [µg/mL] | inhibition (INH) (Klebsiella pneumoniae [9]) [%] | inhibition (INH) (Klebsiella pneumoniae [10]) [%] | inhibition (INH) (Acinetobacter baumannii [11]) [%] | inhibition (INH) (Pseudomonas aeruginosa [12]) [%] | inhibition (INH) (Pseudomonas aeruginosa [13]) [%] | fold change (FC) (Klebsiella pneumoniae [17]) | fold change (FC) (Klebsiella pneumoniae [18]) | fold change (FC) (Acinetobacter baumannii [19]) | fold change (FC) (Acinetobacter baumannii [20]) | fold change (FC) (Pseudomonas aeruginosa [21]) | fold change (FC) (Pseudomonas aeruginosa [22]) | fold change (FC) (Escherichia coli [23]) | Activity (Erythrocyte) | other results |
| --- | --- | --- | --- | --- | --- | --- | --- | --- | --- | --- | --- | --- | --- | --- | --- | --- | --- | --- | --- | --- | --- |
| CCCCCCCCCCNC(=N)NCCCCN | 16 | 4 | ≤ 0.125 | 0.25 | 2 | 8 | 0.5 | <20 | <20 | <20 | <20 | <20 | >=4 | >=4 | >=4 | >=4 | >=4 | >=4 | >=4 | – | hemolysis at 1 h, 512 microg/ml [8]: 8.2%; inhibition (INH) (Escherichia coli [14]): <20%; Activity (Pseudomonas aeruginosa [15]): Active; Activity (Escherichia coli [16]): Active |
| CC/C=C\C/C=C\C/C=C\CCCCCCCCNC(=N)NCCCCN | > 128 | 8 | ≤ 0.125 | ≤ 0.125 | > 128 | > 128 | 32 | – | – | – | – | – | 0 | >=4 | >=4 | >=4 | 0 | 0 | 0 | Toxic | – |
| CCCCCCCC/C=C\CCCCCCCCNC(=N)NCCCCN | > 128 | 16 | ≤ 0.125 | ≤ 0.125 | > 128 | > 128 | > 128 | <20 | <20 | <20 | <20 | <20 | 0 | >=4 | >=4 | >=4 | 0 | 0 | 0 | Toxic | inhibition (INH) (Escherichia coli [14]): <20% |
| CCCCC/C=C\C/C=C\CCCCCCCCNC(=N)NCCCCN | > 128 | 64 | 1 | 1 | > 128 | > 128 | > 128 | – | – | – | – | – | 0 | 0 | >=4 | 0 | 0 | 0 | 0 | Toxic | hemolysis at 1 h, 512 microg/ml [8]: 100% |
| CCCCCCCCCCCCNC(=N)NCCCCN | – | – | – | – | – | – | – | <20 | <20 | <20 | <20 | <20 | – | – | – | – | – | – | – | Toxic | inhibition (INH) (Escherichia coli [14]): <20% |
| CCCCCCCC/C=C\CCCCCCCCNC(=N)NCCCCNC(=N)N | > 128 | 1 | ≤ 0.125 | ≤ 0.125 | > 128 | > 128 | 4 | <20 | <20 | <20 | <20 | <20 | 0 | >=4 | 0 | >=4 | 0 | 0 | >=4 | Toxic | inhibition (INH) (Escherichia coli [14]): <20% |

Source: ChEMBL document CHEMBL5357066, “Development of Novel Membrane Disrupting Lipoguanidine Compounds Sensitizing Gram-Negative Bacteria to Antibiotics” (ACS Med Chem Lett, 2024)
